The source made the active and inactive calls. The rule behind the calls is not given here.
Legend:
Mus musculus [1] = assay: Toxicity in NOD/SCID mouse xenografted with human MIAPaCa2 cells assessed as microscopic changes in kidney at 5 mg/kg, ip administered 5 times a week until day 44 by hematoxylin and eosin staining-based inverted microscopic method; type: organism-based; details: in vivo
How it was run: (§1)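 Necropsy after the 44-day ip course in MIA PaCa-2 xenograft-bearing NOD/SCID mice: heart, kidney, liver, lung, spleen and pancreas fixed in 10% neutral buffered formalin, paraffin-embedded, sectioned and stained with hematoxylin and eosin. Sections examined by inverted microscope at 20X, compared with vehicle-treated animals.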

Mus musculus [2] = assay: Induction of reactive oxygen species generation in tumor of NOD/SCID mouse xenografted with MIAPaCa2 cells assessed as upregulation of NQO1 expression at 5 mg/kg, ip administered 5 times a week until day 44 by Western blot method; type: functional, organism-based
Mus musculus [3] = assay: Toxicity in NOD/SCID mouse xenografted with human MIAPaCa2 cells assessed as lethargy at 5 mg/kg, ip administered 5 times a week until day 44; type: organism-based; details: in vivo
How it was run: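 Subcutaneous flank MIA PaCa-2 xenografts (2.0×10^6 cells) in 6-week NOD/SCID mice, randomized at 65 mm3 (n=5/group: vehicle or drug). Dosed ip in 5% DMSO/60% propylene glycol/35% saline, five days on/two off, to day 44. Body weight tracked and mice watched for weakness, weight loss or lethargy; mean ± SEM.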

MIA PaCa-2 [4] = assay: Downregulation of COX-3 expression in human MIAPaCa2 cells at 2 uM after 4 to 24 hrs by Western blot method; type: functional, cell-based
How it was run: (§2)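 Immunoblotting. Cells (4×10^5) in 60 mm dishes were treated, lysed 30 min at 4°C and quantified by BCA. 40 μg protein was run on SDS-PAGE and transferred to PVDF. Primary antibodies (1:1000) incubated overnight at 4°C, then Dylight 800 secondary, with fluorescent scanning. Bands were normalized to GAPDH or actin loading controls. Mean ± SD, three independent experiments, Student's t-test.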

Mus musculus [5] = assay: Toxicity in NOD/SCID mouse xenografted with human MIAPaCa2 cells assessed as microscopic changes in spleen at 5 mg/kg, ip administered 5 times a week until day 44 by hematoxylin and eosin staining-based inverted microscopic method; type: organism-based; details: in vivo; how it was run: as §1
BXPC-3 [6] = assay: Induction of reactive oxygen species generation in human BxPC3 cells assessed as upregulation of HO-1 expression at 2 uM after 4 to 24 hrs by Western blot analysis; type: functional, cell-based; how it was run: as §2
MIA PaCa-2 [7] = assay: Antitumor activity against human MIAPaCa2 cells xenografted in NOD/SCID mouse assessed as delay of tumor growth at 5 mg/kg, ip administered 5 times a week until day 44 followed by dose escalation up to 20 mg/kg until day 67; type: functional, organism-based
How it was run: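 Subcutaneous MIA PaCa-2 flank xenografts in NOD/SCID mice, randomized at 65 mm3. Dosing was 5 mg/kg ip in 5% DMSO/60% propylene glycol/35% saline, five days on and two off, to day 44. Two mice per group then continued with the dose gradually raised to 20 mg/kg until day 67. Tumor volume was taken by caliper and body weight monitored.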

[8] = Induction of compound colloidal behavior
MIA PaCa-2 [9] = assay: Cytotoxicity against gemcitabine-resistant human MIAPaCa2 cells assessed as decrease in cell proliferation after 72 hrs by MTT assay; type: functional, cell-based
How it was run: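 MTT assay. Cells (3000–8000/well) attached overnight in RPMI1640 with 10% FBS; the GR line was kept with 200 nM gemcitabine. Serial dilutions (30 nM–10 μM for most lines) were applied for 72 h. MTT was added at a final 300 μg/mL for 3 h at 37°C, formazan was dissolved in DMSO and A570 read. Inhibition = (1 − OD treated/OD control) × 100. IC50 given as mean ± SD, three independent experiments.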

MIA PaCa-2 [10] = assay: Antitumor activity against human MIAPaCa2 cells xenografted in NOD/SCID mouse assessed as tumor volume at 5 mg/kg, ip administered 5 times a week co-administered with gemcitabine at 15 mg/kg administered once a week for 48 days (reference value: 1503 +/- 189 mm'3); type: functional
How it was run: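 MIA PaCa-2 subcutaneous xenografts in NOD/SCID mice, randomized at 75 mm3. Test agent was given at 5 mg/kg five times a week. Gemcitabine was given at 15 mg/kg either once weekly for 48 days or twice weekly for 15 days. Groups were n=3–4. Tumor volume was measured by caliper, given as mean ± SEM, and compared by unpaired t test.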

PANC-1 = assay: Induction of reactive oxygen species generation in human PANC1 cells assessed as upregulation of HO-1 expression at 2 uM after 4 to 24 hrs by Western blot analysis; type: functional, cell-based; how it was run: as §2
BXPC-3 [11] = assay: Induction of unfolded protein response in human BxPC3 cells assessed as upregulation of GRP78 expression at 2 uM by Western blot analysis; type: functional, cell-based; details: TDE = time-dependent effect; how it was run: as §2

O=C1C(Nc2ccc(-c3ccccc3)cc2)=CC(=O)c2ncncc21
Activity (Mus musculus [1]): Non-Toxic | Activity (Mus musculus [2]): Active | Activity (Mus musculus [3]): Non-Toxic | Activity (MIA PaCa-2 [4]): Active | Activity (Mus musculus [5]): Non-Toxic | Activity (BXPC-3 [6]): Active | Activity (MIA PaCa-2 [7]): Active | Activity [8]: Active | Activity (MIA PaCa-2 [9]): Dose-dependent effect | IC50 (MIA PaCa-2 [9]; MIA PaCa-2, 72 h): 1000 nM | Activity (MIA PaCa-2 [10]): 163 mm3 | Activity (PANC-1): inactive | Activity (BXPC-3 [11]): Tde
